Assay results reported in PMC9055986 (RSC Advances, 2020).

How the values were obtained:
[1] = target: PARP-1 (Homo sapiens, UniProt P09874); assay: In vitro PARP-1 inhibitory assay; format: biochemical; conditions: IC50 (nM), in vitro inhibitory activity against PARP-1; mean ± S.E.M., n = 3
[2] = test system: MCF-7 cells; assay: Cell cycle analysis; format: cell-based; conditions: for cell cycle arrest: MCF-7 cell line, in words; for DNA content% % G0–G1 / DNA content% % G2–M / DNA content% % Pre G1 / DNA content% % S: MCF-7 cells, 10 μg mL^−1, 24 h
[3] = test system: MCF-7 cells; assay: Annexin V-FITC apoptosis assay; format: cell-based; conditions: 2.5 μM, 24 h, Annexin V and PI double staining
How it was run: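 MCF-7 cells exposed to test compound (2.5 μM) for 24 h, then double-stained with Annexin V-FITC and propidium iodide. Stained cells were detected by flow cytometry, and the percentage of apoptotic cells was determined.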

Sequence of PARP-1 (P09874 whole entry): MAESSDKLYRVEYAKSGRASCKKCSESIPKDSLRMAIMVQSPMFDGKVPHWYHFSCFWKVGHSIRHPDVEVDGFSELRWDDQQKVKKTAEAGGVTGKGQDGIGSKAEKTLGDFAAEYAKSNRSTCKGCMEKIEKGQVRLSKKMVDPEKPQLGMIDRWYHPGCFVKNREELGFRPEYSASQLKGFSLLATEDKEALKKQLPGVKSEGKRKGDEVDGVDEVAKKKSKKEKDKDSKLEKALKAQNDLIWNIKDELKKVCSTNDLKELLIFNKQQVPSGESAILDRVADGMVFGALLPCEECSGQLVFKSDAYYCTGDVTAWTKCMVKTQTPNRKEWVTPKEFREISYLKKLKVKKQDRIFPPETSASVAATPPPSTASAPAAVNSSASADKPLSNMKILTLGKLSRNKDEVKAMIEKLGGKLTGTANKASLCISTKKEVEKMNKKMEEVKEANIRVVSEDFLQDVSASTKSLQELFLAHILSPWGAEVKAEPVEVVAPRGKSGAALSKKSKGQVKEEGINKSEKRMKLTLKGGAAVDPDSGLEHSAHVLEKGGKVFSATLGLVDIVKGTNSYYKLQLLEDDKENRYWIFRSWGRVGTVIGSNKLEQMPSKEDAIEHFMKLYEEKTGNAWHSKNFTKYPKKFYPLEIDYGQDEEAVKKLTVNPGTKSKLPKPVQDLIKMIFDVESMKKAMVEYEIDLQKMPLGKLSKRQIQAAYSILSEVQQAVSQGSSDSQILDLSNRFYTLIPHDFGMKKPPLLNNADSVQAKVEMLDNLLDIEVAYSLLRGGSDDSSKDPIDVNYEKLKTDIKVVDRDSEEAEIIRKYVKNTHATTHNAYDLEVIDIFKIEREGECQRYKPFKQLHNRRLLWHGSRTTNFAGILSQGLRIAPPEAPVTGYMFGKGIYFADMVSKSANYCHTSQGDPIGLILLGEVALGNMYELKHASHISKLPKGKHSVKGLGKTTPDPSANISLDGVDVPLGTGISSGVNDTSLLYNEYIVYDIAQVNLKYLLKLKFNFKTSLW

IC50 [1] [nM] | SMILES | cell cycle arrest [2] | DNA content% % G0–G1 [2] [%] | DNA content% % G2–M [2] [%] | DNA content% % Pre G1 [2] [%] | DNA content% % S [2] [%] | Apoptosis Total [3] [%]
56 ± 2.95 | COC(=O)c1ccc(NC(=O)Cn2c(=S)n(-c3ccccc3)c(=O)c3ccccc32)cc1 [Compound 6a, Methyl 4-(2-(4-oxo-3-phenyl-2-thioxo-3,4-dihydroquinazolin-1(2H)-yl)acetamido)benzoate] |  |  |  |  |  | 
64.7 ± 3.38 | CC(=O)c1ccc(NC(=O)Cn2c(=S)n(-c3ccccc3)c(=O)c3ccccc32)cc1 [Compound 6b, N-(4-Acetylphenyl)-2-(4-oxo-3-phenyl-2-thioxo-3,4-dihydroquinazolin-1(2H)-yl)acetamide] |  |  |  |  |  | 
32.5 ± 2.64 | COc1ccc(-c2cc(-c3ccc(NC(=O)CSc4nc5ccccc5c(=O)n4-c4ccccc4)cc3)nc(N)c2C#N)cc1 [Compound 8a, N-(4-(6-Amino-5-cyano-4-(4-methoxyphenyl)pyridin-2-yl)phenyl)-2-((4-oxo-3-phenyl-3,4-dihydroquinazolin-2-yl)thio)acetamide] |  |  |  |  |  | 
39.1 ± 3.89 | COC(=O)c1ccc(NC(=O)CNNc2nc3ccccc3c(=O)n2-c2ccccc2)cc1 [Compound 12a, Methyl 4-(2-(2-(4-oxo-3-phenyl-3,4-dihydroquinazolin-2-yl)hydrazinyl)acetamido)benzoate] | cell growth arrest at the G2/M phase | 38.51 | 38.06 | 26.55 | 23.43 | 
27.9 ± 3.45 | NS(=O)(=O)c1ccc(NC(=O)CNNc2nc3ccccc3c(=O)n2-c2ccccc2)cc1 [Compound 12c, 2-(2-(4-Oxo-3-phenyl-3,4-dihydroquinazolin-2-yl)hydrazinyl)-N-(4-sulfamoylphenyl)-acetamide] | cell growth arrest at the G2/M phase | 43.28 | 23.49 | 19.31 | 33.23 | 
44.2 ± 3.12 | O=c1c2ccccc2nc(NN=Cc2ccc(O)cc2)n1-c1ccccc1 [Compound 13b, 2-(2-(4-Hydroxybenzylidene)hydrazinyl)-3-phenylquinazolin-4(3H)-one] |  |  |  |  |  | 
45.6 ± 2.86 | COc1ccccc1C=NNc1nc2ccccc2c(=O)n1-c1ccccc1 [Compound 13c, 2-(2-(2-Methoxybenzylidene)hydrazinyl)-3-phenylquinazolin-4(3H)-one] |  |  |  |  |  | 
 | CN[C@@H]1C[C@H]2O[C@@](C)([C@@H]1OC)n1c3ccccc3c3c4c(c5c6ccccc6n2c5c31)C(=O)NC4 [Stauroporine, reference compound] |  | 37.19 | 36.59 |  | 26.22 | 31.74
